ChEMBL document CHEMBL1151224, “Geranylgeraniol-type diterpenoids, boletinins A-J, from Boletinus cavipes as inhibitors of superoxide anion generation in macrophage cells” (J Nat Prod, 2004)

Assays:
[1] = Cytotoxicity against CD mouse macrophages assessed as cell viability at 50 uM by trypan blue exclusion test; format: cell-based, Macrophage; details: read-out: Activity
[2] = target: T1, Xanthine dehydrogenase/oxidase (Homo sapiens, UniProt P47989); assay: Inhibition of XOD at 25 uM relative to control
Macrophage [3] = assay: Radical scavenging activity in CD mouse macrophages assessed as inhibition of superoxide anion generation at 50 uM relative to control; format: functional
Method in brief: (§1)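 Superoxide anion (O2•-) generation was measured in macrophage cells stimulated with the tumor promoter 12-O-tetradecanoylphorbol-13-acetate (TPA), and test samples were evaluated for suppression of this TPA-induced generation.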

[4] = target: T1, Xanthine dehydrogenase/oxidase; assay: Inhibition of XOD at 125 uM relative to control
Macrophage [5] = assay: Radical scavenging activity in CD mouse macrophages assessed as inhibition of superoxide anion generation at 25 uM relative to control; format: functional; method in brief: as §1

T1 sequence (P47989 whole entry): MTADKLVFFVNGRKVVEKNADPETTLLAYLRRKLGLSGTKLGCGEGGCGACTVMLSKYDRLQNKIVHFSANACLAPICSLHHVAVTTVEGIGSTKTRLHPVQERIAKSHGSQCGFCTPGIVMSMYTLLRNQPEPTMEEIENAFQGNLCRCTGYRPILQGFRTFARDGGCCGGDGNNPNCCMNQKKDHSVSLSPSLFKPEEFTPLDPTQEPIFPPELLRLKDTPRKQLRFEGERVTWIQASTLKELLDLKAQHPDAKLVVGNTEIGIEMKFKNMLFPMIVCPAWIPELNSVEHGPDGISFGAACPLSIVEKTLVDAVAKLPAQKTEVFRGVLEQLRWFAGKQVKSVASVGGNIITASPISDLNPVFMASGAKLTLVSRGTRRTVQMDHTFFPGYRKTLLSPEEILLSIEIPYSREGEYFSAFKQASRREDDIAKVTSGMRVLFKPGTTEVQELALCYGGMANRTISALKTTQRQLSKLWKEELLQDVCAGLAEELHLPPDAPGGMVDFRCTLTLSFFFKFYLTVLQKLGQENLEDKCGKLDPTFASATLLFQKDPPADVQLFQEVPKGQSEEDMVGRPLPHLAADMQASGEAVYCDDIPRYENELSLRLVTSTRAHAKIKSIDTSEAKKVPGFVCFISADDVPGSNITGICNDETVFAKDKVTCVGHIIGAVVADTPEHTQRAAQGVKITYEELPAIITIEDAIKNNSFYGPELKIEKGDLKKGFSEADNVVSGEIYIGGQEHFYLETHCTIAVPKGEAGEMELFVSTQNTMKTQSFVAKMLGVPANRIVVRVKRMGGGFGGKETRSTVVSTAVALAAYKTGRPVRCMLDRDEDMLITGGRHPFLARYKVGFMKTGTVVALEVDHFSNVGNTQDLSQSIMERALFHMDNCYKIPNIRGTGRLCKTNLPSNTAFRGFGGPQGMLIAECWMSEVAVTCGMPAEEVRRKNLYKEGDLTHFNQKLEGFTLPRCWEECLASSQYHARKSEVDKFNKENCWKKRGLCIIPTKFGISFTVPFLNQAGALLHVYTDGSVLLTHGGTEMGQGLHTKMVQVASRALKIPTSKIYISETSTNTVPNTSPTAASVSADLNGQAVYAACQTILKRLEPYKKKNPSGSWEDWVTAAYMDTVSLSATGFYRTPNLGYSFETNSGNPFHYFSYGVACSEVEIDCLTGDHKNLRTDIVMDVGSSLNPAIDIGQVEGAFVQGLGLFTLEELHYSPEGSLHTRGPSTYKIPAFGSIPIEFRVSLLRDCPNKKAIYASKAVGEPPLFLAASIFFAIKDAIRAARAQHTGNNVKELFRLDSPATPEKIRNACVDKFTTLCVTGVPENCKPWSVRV

In the case of `O=c1c(O)c(-c2ccc(O)c(O)c2)oc2cc(O)cc(O)c12` [QUERCETIN], the viability at 50 µM [1] is reported as 101%, the inhibition at 25 µM [2] is reported as 31% and the inhibition at 50 µM (Macrophage [3]) is reported as 28%. For the same compound, the inhibition at 125 µM [4] was 72% and the inhibition at 25 µM (Macrophage [5]) was 19%.
